One data set concerns Vero cells. Nature of the data set: Initial cytotoxicity study. The settings on record: at 100 μM concentration. It is filed as cell-based, African green monkey. The method, boiled down: (§1)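 Confluent monolayers in triplicate wells of 24-well plates, exposed to compounds diluted from 0.1M DMSO stocks in growth medium (final 10−4 M to 10−8 M). A DMSO co-solvent control was run for each dilution and compared with cell controls. Cytotoxicity scored by abnormal morphology: clumping, detachment or rounding up of cells. Scored +/−.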

Another data set deals with HSV-1 McKrae strain. Nature of the data set: Plaque reduction assay, HSV-1 in Vero cells. It is filed as cell-based, herpes simplex virus type 1. The following applies: Human alphaherpesvirus 1, Vero, 96 h. Summed up:
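Confluent Vero monolayers in 24-well plates infected with 100 pfu McKrae strain per well, adsorbed 1 h at 37°C, washed with Hanks' BSS. Agar overlay containing compound dilutions applied to triplicate wells, alongside triplicate cell and virus controls. Day 4: methanol:acetic acid (3:1) fixation, 1% crystal violet stain, plaque count. IC50 calculated from dose-response plots; selectivity index taken as TC50/IC50.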

In a further data set the test system is A549 cells. Nature of the data set: Initial cytotoxicity study. In kind it is cell-based, Human. The following applies: at 100 μM concentration. The method, boiled down:
as §1

For orientation: IC50 means the concentration needed to halve the response being measured. Read a high IC50 as weaker potency in that assay.

Structures are written as SMILES.

As to `Nc1nc2c(ncn2COCCO)c(=O)[nH]1` [Acyclovir, acyclovir], the Cytotoxicity entry with Vero cells is “− (Vero cells)”. The compound also came in with an IC50 in the data set with HSV-1 McKrae strain of 1800 nM.

With `Nc1ccn(C[C@@H](CO)OCP(=O)(O)O)c(=O)n1` [Cidofovir], the Cytotoxicity result with A549 cells is given as “− (A549 cells)”.

The record behind these values is PMC7125830 (Antiviral Research, 1999).
